From ChEMBL document CHEMBL4689842, “EUbOPEN Chemogenomics Library wave 1” (2021)

System: HEK-293T
Test: Multiplex assay against HEK293T;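 for Population Tubulin-Different-Phenotype (%): share of the cells with healthy nuclei that show this phenotype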
Format: toxicity, cell-based
Conditions: human
Method in brief: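 With compound added, live cells were imaged on a CQ1 microscope at 37°C and 5% CO2; staining with Hoechst33342, BioTracker Green Microtubule Cytoskeleton Dye, MitoTracker Red and Annexin V Alexa Fluor 680 had been done at seeding. The CellPathfinder machine-learning gating scheme split cells into Hoechst high-intensity objects or normal cells, normal cells into healthy, pyknosed or fragmented nuclei, and pyknosed cells into mitotic or apoptotic. The tubulin, mitochondrial-mass and membrane-permeability phenotypes are per cents of healthy-nucleus cells.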

[1] = 12 h, 1 µM, compound concentration 1 uM, replicate 1
[2] = 12 h, 1 µM, compound concentration 1 uM, replicate 2
[3] = 12 h, 10 µM, compound concentration 10 uM, replicate 1
[4] = 12 h, 10 µM, compound concentration 10 uM, replicate 2
[5] = 24 h, 1 µM, compound concentration 1 uM, replicate 1
[6] = 24 h, 1 µM, compound concentration 1 uM, replicate 2
[7] = 24 h, 10 µM, compound concentration 10 uM, replicate 1
[8] = 24 h, 10 µM, compound concentration 10 uM, replicate 2
[9] = 48 h, 1 µM, compound concentration 1 uM, replicate 1
[10] = 48 h, 1 µM, compound concentration 1 uM, replicate 2
[11] = 48 h, 10 µM, compound concentration 10 uM, replicate 1
[12] = 48 h, 10 µM, compound concentration 10 uM, replicate 2

With O=C1NC(=O)C(c2cnc3ccccn23)=C1c1cn2c3c(cc(F)cc13)CN(C(=O)N1CCCCC1)CC2 [LY-2090314] as the compound, how does the “Population Apoptotic (%)” value [1] read?
Its value is 46%.

What about the “Population Fragmented Nuclei (%)” value [1] of the same compound?
Its value is 8%.

And the “Population Healthy Nuclei (%)” value [1]?
Its value is 18%.

What about the “Population Hoechst High Intensity Objects (%)” value [1] of the same compound?
Its value is 16%.

And the “Population Membrane Permeable-Phenotype (%)” value [1]?
The value was 10%.

What about the “Population Mitochondria Different-Phenotype (%)” value [1] of the same compound?
Its value is 93%.

What about the “Population Mitotic Cells (%)” value [1] of the same compound?
Its value is 53%.

What about the “Population Normal (%)” value [1] of the same compound?
Its value is 83%.

And the “Population Pyknosed Nuclei (%)” value [1]?
Its value is 73%.

And the “Population Tubulin-Different-Phenotype (%)” value [1]?
The value was 89%.

What about the “Total Cell Count” value [1] of the same compound?
Its value is 191.

What about the “Population Apoptotic (%)” value [2] of the same compound?
The value was 26%.

What about the “Population Fragmented Nuclei (%)” value [2] of the same compound?
Its value is 6%.

And the “Population Healthy Nuclei (%)” value [2]?
Its value is 31%.

And the “Population Hoechst High Intensity Objects (%)” value [2]?
The value was 7%.

What about the “Population Membrane Permeable-Phenotype (%)” value [2] of the same compound?
The value was 16%.

What about the “Population Mitochondria Different-Phenotype (%)” value [2] of the same compound?
Its value is 51%.

And the “Population Mitotic Cells (%)” value [2]?
Its value is 73%.

What about the “Population Normal (%)” value [2] of the same compound?
The value was 92%.

What about the “Population Pyknosed Nuclei (%)” value [2] of the same compound?
The value was 62%.

And the “Population Tubulin-Different-Phenotype (%)” value [2]?
Its value is 61%.

What about the “Total Cell Count” value [2] of the same compound?
The value was 210.

What about the “Population Apoptotic (%)” value [3] of the same compound?
The value was 76%.

And the “Population Fragmented Nuclei (%)” value [3]?
The value was 8%.

And the “Population Healthy Nuclei (%)” value [3]?
Its value is 18%.

What about the “Population Hoechst High Intensity Objects (%)” value [3] of the same compound?
Its value is 17%.

What about the “Population Membrane Permeable-Phenotype (%)” value [3] of the same compound?
Its value is 0%.

What about the “Population Mitochondria Different-Phenotype (%)” value [3] of the same compound?
The value was 100%.

What about the “Population Mitotic Cells (%)” value [3] of the same compound?
The value was 23%.

What about the “Population Normal (%)” value [3] of the same compound?
Its value is 82%.

What about the “Population Pyknosed Nuclei (%)” value [3] of the same compound?
The value was 73%.

And the “Population Tubulin-Different-Phenotype (%)” value [3]?
Its value is 96%.

And the “Total Cell Count” value [3]?
The value was 186.

What about the “Population Apoptotic (%)” value [4] of the same compound?
The value was 58%.

And the “Population Fragmented Nuclei (%)” value [4]?
The value was 6%.

And the “Population Healthy Nuclei (%)” value [4]?
Its value is 5%.

And the “Population Hoechst High Intensity Objects (%)” value [4]?
The value was 8%.

What about the “Population Membrane Permeable-Phenotype (%)” value [4] of the same compound?
The value was 14%.

What about the “Population Mitochondria Different-Phenotype (%)” value [4] of the same compound?
Its value is 85%.

What about the “Population Mitotic Cells (%)” value [4] of the same compound?
Its value is 41%.

And the “Population Normal (%)” value [4]?
The value was 91%.

And the “Population Pyknosed Nuclei (%)” value [4]?
Its value is 87%.

And the “Population Tubulin-Different-Phenotype (%)” value [4]?
The value was 85%.

And the “Total Cell Count” value [4]?
Its value is 135.

And the “Population Apoptotic (%)” value [5]?
The value was 53%.

What about the “Population Fragmented Nuclei (%)” value [5] of the same compound?
The value was 13%.

And the “Population Healthy Nuclei (%)” value [5]?
The value was 26%.

What about the “Population Hoechst High Intensity Objects (%)” value [5] of the same compound?
Its value is 17%.

And the “Population Membrane Permeable-Phenotype (%)” value [5]?
The value was 6%.

What about the “Population Mitochondria Different-Phenotype (%)” value [5] of the same compound?
The value was 93%.

What about the “Population Mitotic Cells (%)” value [5] of the same compound?
The value was 46%.

And the “Population Normal (%)” value [5]?
The value was 82%.

What about the “Population Pyknosed Nuclei (%)” value [5] of the same compound?
The value was 59%.

What about the “Population Tubulin-Different-Phenotype (%)” value [5] of the same compound?
The value was 79%.

And the “Total Cell Count” value [5]?
The value was 198.

What about the “Population Apoptotic (%)” value [6] of the same compound?
The value was 29%.

What about the “Population Fragmented Nuclei (%)” value [6] of the same compound?
Its value is 5%.

What about the “Population Healthy Nuclei (%)” value [6] of the same compound?
The value was 44%.

And the “Population Hoechst High Intensity Objects (%)” value [6]?
Its value is 6%.

And the “Population Membrane Permeable-Phenotype (%)” value [6]?
The value was 8%.

And the “Population Mitochondria Different-Phenotype (%)” value [6]?
Its value is 42%.

And the “Population Mitotic Cells (%)” value [6]?
Its value is 70%.

What about the “Population Normal (%)” value [6] of the same compound?
Its value is 93%.

What about the “Population Pyknosed Nuclei (%)” value [6] of the same compound?
Its value is 50%.

And the “Population Tubulin-Different-Phenotype (%)” value [6]?
The value was 66%.

And the “Total Cell Count” value [6]?
Its value is 256.

What about the “Population Apoptotic (%)” value [7] of the same compound?
The value was 86%.

What about the “Population Healthy Nuclei (%)” value [7] of the same compound?
Its value is 38%.

And the “Population Hoechst High Intensity Objects (%)” value [7]?
The value was 14%.

What about the “Population Membrane Permeable-Phenotype (%)” value [7] of the same compound?
The value was 1%.

And the “Population Mitotic Cells (%)” value [7]?
Its value is 13%.

And the “Population Normal (%)” value [7]?
Its value is 85%.

And the “Population Pyknosed Nuclei (%)” value [7]?
Its value is 52%.

And the “Total Cell Count” value [7]?
Its value is 187.

And the “Population Apoptotic (%)” value [8]?
The value was 77%.

And the “Population Fragmented Nuclei (%)” value [8]?
The value was 8%.

And the “Population Healthy Nuclei (%)” value [8]?
Its value is 30%.

What about the “Population Hoechst High Intensity Objects (%)” value [8] of the same compound?
The value was 8%.

What about the “Population Membrane Permeable-Phenotype (%)” value [8] of the same compound?
The value was 2%.

What about the “Population Mitochondria Different-Phenotype (%)” value [8] of the same compound?
Its value is 100%.

And the “Population Mitotic Cells (%)” value [8]?
Its value is 22%.

And the “Population Normal (%)” value [8]?
Its value is 91%.

What about the “Population Pyknosed Nuclei (%)” value [8] of the same compound?
Its value is 61%.

And the “Population Tubulin-Different-Phenotype (%)” value [8]?
The value was 95%.

And the “Total Cell Count” value [8]?
The value was 148.

And the “Population Apoptotic (%)” value [9]?
The value was 52%.

And the “Population Fragmented Nuclei (%)” value [9]?
The value was 15%.

And the “Population Healthy Nuclei (%)” value [9]?
The value was 39%.

And the “Population Hoechst High Intensity Objects (%)” value [9]?
The value was 14%.

And the “Population Membrane Permeable-Phenotype (%)” value [9]?
Its value is 1%.

What about the “Population Mitochondria Different-Phenotype (%)” value [9] of the same compound?
Its value is 67%.

And the “Population Mitotic Cells (%)” value [9]?
Its value is 47%.

And the “Population Normal (%)” value [9]?
Its value is 85%.

And the “Population Pyknosed Nuclei (%)” value [9]?
The value was 44%.

What about the “Population Tubulin-Different-Phenotype (%)” value [9] of the same compound?
Its value is 73%.

What about the “Total Cell Count” value [9] of the same compound?
Its value is 230.

And the “Population Apoptotic (%)” value [10]?
The value was 29%.

What about the “Population Fragmented Nuclei (%)” value [10] of the same compound?
Its value is 3%.

What about the “Population Healthy Nuclei (%)” value [10] of the same compound?
Its value is 68%.

And the “Population Hoechst High Intensity Objects (%)” value [10]?
Its value is 8%.

And the “Population Membrane Permeable-Phenotype (%)” value [10]?
The value was 12%.

And the “Population Mitochondria Different-Phenotype (%)” value [10]?
Its value is 24%.

What about the “Population Mitotic Cells (%)” value [10] of the same compound?
Its value is 70%.

And the “Population Normal (%)” value [10]?
The value was 91%.

And the “Population Pyknosed Nuclei (%)” value [10]?
Its value is 27%.

What about the “Population Tubulin-Different-Phenotype (%)” value [10] of the same compound?
The value was 57%.

What about the “Total Cell Count” value [10] of the same compound?
Its value is 309.

And the “Population Apoptotic (%)” value [11]?
The value was 80%.

And the “Population Fragmented Nuclei (%)” value [11]?
The value was 11%.

And the “Population Hoechst High Intensity Objects (%)” value [11]?
Its value is 12%.

What about the “Population Membrane Permeable-Phenotype (%)” value [11] of the same compound?
The value was 0%.

What about the “Population Mitochondria Different-Phenotype (%)” value [11] of the same compound?
The value was 99%.

And the “Population Mitotic Cells (%)” value [11]?
The value was 19%.

What about the “Population Normal (%)” value [11] of the same compound?
Its value is 87%.

What about the “Population Pyknosed Nuclei (%)” value [11] of the same compound?
The value was 23%.

What about the “Total Cell Count” value [11] of the same compound?
Its value is 200.

And the “Population Apoptotic (%)” value [12]?
The value was 78%.

And the “Population Fragmented Nuclei (%)” value [12]?
The value was 7%.

And the “Population Healthy Nuclei (%)” value [12]?
The value was 65%.

What about the “Population Hoechst High Intensity Objects (%)” value [12] of the same compound?
The value was 5%.

And the “Population Membrane Permeable-Phenotype (%)” value [12]?
Its value is 5%.

And the “Population Mitochondria Different-Phenotype (%)” value [12]?
Its value is 95%.

And the “Population Mitotic Cells (%)” value [12]?
The value was 21%.

What about the “Population Normal (%)” value [12] of the same compound?
The value was 94%.

What about the “Population Pyknosed Nuclei (%)” value [12] of the same compound?
The value was 27%.

What about the “Population Tubulin-Different-Phenotype (%)” value [12] of the same compound?
The value was 97%.

And the “Total Cell Count” value [12]?
Its value is 159.
